Source: the M2OR odorant receptor database

Experiments:
Settings in all cases: stereoisomer not certain
OR9G9 = test system: OR9G9
Outline: (§1)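 Transient luciferase assays in mammalian cell lines were common, though methods varied by source. The values come from published papers and their supplementary material, with extra details from the original authors when needed. Responsive refers to a measured signal the original authors judged statistically different from baseline, and non-responsive (inactive) to the remainder.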

OR9I1 (Homo sapiens) = OR9I1 (Homo sapiens) (UniProt Q8NGQ6)
Sequence of OR9I1 (Homo sapiens) (Q8NGQ6 whole entry): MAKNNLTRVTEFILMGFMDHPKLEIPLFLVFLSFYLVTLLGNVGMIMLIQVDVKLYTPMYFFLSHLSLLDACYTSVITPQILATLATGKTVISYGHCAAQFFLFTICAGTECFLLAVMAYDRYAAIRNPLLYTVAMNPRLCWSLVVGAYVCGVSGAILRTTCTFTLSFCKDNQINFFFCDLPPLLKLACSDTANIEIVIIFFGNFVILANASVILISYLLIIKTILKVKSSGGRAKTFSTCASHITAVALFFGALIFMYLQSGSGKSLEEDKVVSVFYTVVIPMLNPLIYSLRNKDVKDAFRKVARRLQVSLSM
Outline: as §1

OR9K2 (Homo sapiens) = OR9K2 (Homo sapiens) (UniProt Q8NGE7)
Sequence of OR9K2 (Homo sapiens) (Q8NGE7 whole entry): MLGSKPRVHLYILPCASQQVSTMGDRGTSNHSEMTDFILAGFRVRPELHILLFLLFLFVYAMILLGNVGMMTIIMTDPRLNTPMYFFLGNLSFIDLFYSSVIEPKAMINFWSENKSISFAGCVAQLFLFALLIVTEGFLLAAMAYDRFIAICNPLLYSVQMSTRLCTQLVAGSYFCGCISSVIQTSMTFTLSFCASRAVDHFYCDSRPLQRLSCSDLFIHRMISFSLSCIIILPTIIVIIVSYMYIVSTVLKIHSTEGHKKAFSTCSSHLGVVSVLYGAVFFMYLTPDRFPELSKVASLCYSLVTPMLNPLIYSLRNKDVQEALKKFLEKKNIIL
Outline: as §1

OR9K2 R207H = test system: OR9K2 R207H
Sequence of OR9K2 R207H (as listed by the source, stated change not applied): as the sequence (Q8NGE7 whole entry) above, with R207H counted along it
Outline: as §1

OR9Q1 (Homo sapiens) = OR9Q1 (Homo sapiens) (UniProt Q8NGQ5)
Sequence of OR9Q1 (Homo sapiens) (Q8NGQ5 whole entry): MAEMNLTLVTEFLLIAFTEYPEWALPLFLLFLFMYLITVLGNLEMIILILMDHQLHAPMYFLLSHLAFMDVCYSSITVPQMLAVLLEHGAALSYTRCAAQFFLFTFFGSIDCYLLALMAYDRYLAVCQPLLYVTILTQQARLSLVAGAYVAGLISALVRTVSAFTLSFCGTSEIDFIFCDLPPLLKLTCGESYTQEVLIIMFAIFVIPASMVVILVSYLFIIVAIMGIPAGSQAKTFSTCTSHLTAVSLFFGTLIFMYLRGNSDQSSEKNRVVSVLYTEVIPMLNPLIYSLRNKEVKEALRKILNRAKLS
Outline: as §1

OR9Q1 A83T = test system: OR9Q1 A83T
Sequence of OR9Q1 A83T (as listed by the source, stated change not applied): as the sequence (Q8NGQ5 whole entry) above, with A83T counted along it
Outline: as §1

OR9Q2 (Homo sapiens) = OR9Q2 (Homo sapiens) (UniProt Q8NGE9)
Sequence of OR9Q2 (Homo sapiens) (Q8NGE9 whole entry): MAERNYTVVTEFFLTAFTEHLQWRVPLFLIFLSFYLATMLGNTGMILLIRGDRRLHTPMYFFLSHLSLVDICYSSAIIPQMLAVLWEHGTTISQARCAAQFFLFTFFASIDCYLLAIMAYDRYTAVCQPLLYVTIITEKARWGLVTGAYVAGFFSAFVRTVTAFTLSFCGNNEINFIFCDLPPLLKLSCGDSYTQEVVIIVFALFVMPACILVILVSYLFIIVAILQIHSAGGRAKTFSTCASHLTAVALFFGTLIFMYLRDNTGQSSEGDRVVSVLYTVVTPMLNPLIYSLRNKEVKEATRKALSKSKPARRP
Outline: as §1

OR9Q2 C179R = test system: OR9Q2 C179R
Sequence of OR9Q2 C179R (as listed by the source, stated change not applied): as the sequence (Q8NGE9 whole entry) above, with C179R counted along it
Outline: as §1

OR9G9 (Homo sapiens) = OR9G9 (Homo sapiens) (UniProt P0C7N8)
Sequence of OR9G9 (Homo sapiens) (P0C7N8 whole entry): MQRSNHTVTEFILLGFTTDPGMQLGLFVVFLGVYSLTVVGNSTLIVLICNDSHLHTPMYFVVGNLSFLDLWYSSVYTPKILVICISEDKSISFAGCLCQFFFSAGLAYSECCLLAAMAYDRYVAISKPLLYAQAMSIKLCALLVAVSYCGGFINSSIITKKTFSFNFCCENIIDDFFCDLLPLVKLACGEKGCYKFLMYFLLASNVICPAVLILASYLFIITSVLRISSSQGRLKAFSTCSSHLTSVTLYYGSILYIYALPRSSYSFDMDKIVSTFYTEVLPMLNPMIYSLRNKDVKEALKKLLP
Outline: as §1

[1] = molecular target: Olr226 (Rattus norvegicus) (UniProt P23270)
Sequence of Olr226 (Rattus norvegicus) (P23270 whole entry): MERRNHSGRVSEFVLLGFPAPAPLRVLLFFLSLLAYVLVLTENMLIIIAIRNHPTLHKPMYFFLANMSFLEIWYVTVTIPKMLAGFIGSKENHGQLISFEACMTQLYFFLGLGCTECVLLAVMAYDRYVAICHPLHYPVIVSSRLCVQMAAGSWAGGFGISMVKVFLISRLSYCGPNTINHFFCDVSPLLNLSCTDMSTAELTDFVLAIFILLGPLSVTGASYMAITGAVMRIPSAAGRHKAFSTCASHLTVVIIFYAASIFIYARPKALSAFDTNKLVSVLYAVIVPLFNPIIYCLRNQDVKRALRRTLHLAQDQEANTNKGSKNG
Outline: as §1

Measured: odorant receptor agonist call;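 note: active if original authors judged signal statistically different from baseline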

Sequence of OR9G9 (as listed by the source): as the sequence (P0C7N8 whole entry) above, with C193G counted along it

C=CCOC(=O)Cc1ccccc1
not listed: OR9G9 (Homo sapiens) | [1]
inactive: all other assays above

O=CC=Cc1ccccc1
active: OR9G9

Cc1c([N+](=O)[O-])c(C)c([N+](=O)[O-])c(C(C)(C)C)c1[N+](=O)[O-]
inactive: OR9G9 (Homo sapiens) | OR9I1 (Homo sapiens) | OR9K2 (Homo sapiens) | OR9Q1 (Homo sapiens) | OR9Q2 (Homo sapiens)

CC(C=O)Cc1ccc2c(c1)OCO2 (stereo not given)
inactive: [1]
